Results as given in ChEMBL document CHEMBL4627246, “Pyroglutamide-Based P2X7 Receptor Antagonists Targeting Inflammatory Bowel Disease” (J Med Chem, 2020).
The source made the active and inactive calls. Unless noted, the rule behind the calls is not given here.

What was measured:
[1] = molecular target: T1, P2X purinoceptor 7 (Homo sapiens) (UniProt Q99572); experiment: Inhibition of human P2X7 expressed in human HEK293 cells assessed as reduction in BzATP-stimulated TO-PRO-3 incorporation at 10 uM preincubated with compound and TO-PRO-3 for 15 mins prior to BzATP addition and measured after 1 hr by Fluo-3AM dye based flow cytometry relative to control; type: cell-based
T1 sequence (whole entry): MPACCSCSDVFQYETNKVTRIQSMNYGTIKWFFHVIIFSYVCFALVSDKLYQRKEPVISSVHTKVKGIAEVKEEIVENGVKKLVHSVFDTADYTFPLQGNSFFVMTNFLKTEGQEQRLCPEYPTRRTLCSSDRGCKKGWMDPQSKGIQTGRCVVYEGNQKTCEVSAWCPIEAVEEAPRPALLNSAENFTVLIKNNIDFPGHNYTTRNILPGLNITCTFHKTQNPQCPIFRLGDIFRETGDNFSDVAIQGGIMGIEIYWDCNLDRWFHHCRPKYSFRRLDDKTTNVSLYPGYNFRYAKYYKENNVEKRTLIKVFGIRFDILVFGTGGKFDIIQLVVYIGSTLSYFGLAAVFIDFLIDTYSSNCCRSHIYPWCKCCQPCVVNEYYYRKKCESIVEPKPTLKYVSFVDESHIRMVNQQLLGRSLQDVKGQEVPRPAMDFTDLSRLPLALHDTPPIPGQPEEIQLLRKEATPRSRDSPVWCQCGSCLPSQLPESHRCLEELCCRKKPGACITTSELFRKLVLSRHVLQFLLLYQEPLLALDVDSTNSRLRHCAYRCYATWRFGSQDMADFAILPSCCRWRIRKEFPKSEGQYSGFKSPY
Method in brief: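 HEK-293 cells overexpressing human P2RX7 loaded with Fluo-3 AM, then incubated with TO-PRO-3 (large pore uptake) and propidium iodide (viability) plus compound (10⁻⁵ M single point) for 15 min before BzATP 100 µM. After 1 h, flow cytometry; percentage of Fluo-3/TO-PRO-3 double-positive cells calculated. Mean of n ≥ 2 with positive control.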

[2] = Metabolic stability in human hepatocytes; type: ADME, cell-based, Hepatocyte
[3] = molecular target: T1, P2X purinoceptor 7 (Homo sapiens); experiment: Antagonist activity at P2X7 receptor in human THP-1 cells assessed as inhibition of LPS and BzATP-induced IL-1beta production at 10^-6 mol/L pretreated with compound followed by LPS/BzATP addition and measured after 2 to 6 hrs by ELISA; type: cell-based; settings: TDE = time-dependent effect
Method in brief: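 PMA (100nM)-differentiated THP-1 macrophages (RPMI 1640, 10% FCS), 10^6 cells, pretreated with antagonist at […], then challenged with LPS 10 μmol/L and BzATP 70 μmol/L at 37 °C, 5% CO2; IL1β measured by ELISA, including the 6 h point; mean ± SD, P<0.05 significant.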

[4] = molecular target: T2, P2X purinoceptor 7 (Homo sapiens, UniProt Q99572); experiment: Displacement of [3H]-A804598 from human P2X7 expressed in human HEK293 cell membrane incubated for 1 hr by microplate scintillation counting method; type: cell membranes
T2 sequence (Q99572 whole entry): T1 sequence (whole entry)

[5] = Metabolic stability in human liver microsomes assessed as half life at 0.2 mg/ml incubated for 60 mins by UPLC/MS-MS analysis; type: ADME, Microsome
[6] = Drug metabolism in mouse measured after 40 mins; type: ADME; settings: read-out: Drug metabolism
[7] = Metabolic stability in human liver microsomes assessed as intrinsic clearance at 0.2 mg/ml incubated for 60 mins by UPLC/MS-MS analysis; type: ADME, Microsome; settings: read-out: CLH
[8] = molecular target: T1, P2X purinoceptor 7 (Homo sapiens); experiment: Antagonist activity at P2X7 receptor in human THP-1 cells assessed as inhibition of LPS and BzATP-induced IL-1beta production at 10^-5 mol/L pretreated with compound followed by LPS/BzATP addition and measured after 2 to 6 hrs by ELISA; type: cell-based
Method in brief: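 THP-1 monocytes grown in RPMI 1640 + 10% FCS, differentiated to macrophages with PMA (100nM); 10^6 cells pretreated with antagonist at 10^-5 mol/L, then exposed to LPS 10 μmol/L plus BzATP 70 μmol/L at 37 °C, 5% CO2; IL1β quantified by ELISA in samples at 2, 4 and 6 h; mean ± SD, significance P<0.05.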

[9] = molecular target: T1, P2X purinoceptor 7 (Homo sapiens); experiment: Antagonist activity at P2X7R in human THP1 cells assessed as inhibition of LPS and BzATP-induced ROS production at 10^-5 mol/L pretreated with compound followed by LPS/BzATP addition and measured up to 5 hrs by kinetic chemiluminescence based fluorometric analysis; type: cell-based; settings: THP-1
Method in brief: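 PMA-differentiated THP-1 macrophages (10^5 cells) in RPMI 1640 + 10% FBS pretreated with antagonist at 10^-5 mol/L, then LPS 10 μmol/L plus BzATP 70 μmol/L at 37 °C, 5% CO2; horseradish peroxidase (50 μg/mL) and luminol (50 μM) mixture added, chemiluminescence read on a fluorometer; cell-free H2O2 serves as positive control.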

[10] = Solubility of compound in saline at 1mg/ml; type: physicochemical; settings: buffer
[11] = tested on: HEK293; experiment: Cytotoxicity against human HEK293 cells assessed as reduction in cell viability at 10^-5 mol/L incubated for 72 hrs; type: cell-based; settings: hek293, 72 h, 10 µM
Method in brief: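 Wild-type and P2RX7-transfected HEK293 cells exposed to compound for 72 hours; viability compared against untreated control.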

[12] = molecular target: T3, P2X purinoceptor 1 (Homo sapiens) (UniProt P51575); experiment: Antagonist activity at P2X1 receptor in human platelet assessed as inhibition of thrombin-induced platelet aggregation at 10 '-5 to 10^-6 mol/L pretreated with compound and LPS/BzATP for 10 mins followed by thrombin addition and measured for 8 mins by aggregometry analysis; type: cell-based
T3 sequence (whole entry): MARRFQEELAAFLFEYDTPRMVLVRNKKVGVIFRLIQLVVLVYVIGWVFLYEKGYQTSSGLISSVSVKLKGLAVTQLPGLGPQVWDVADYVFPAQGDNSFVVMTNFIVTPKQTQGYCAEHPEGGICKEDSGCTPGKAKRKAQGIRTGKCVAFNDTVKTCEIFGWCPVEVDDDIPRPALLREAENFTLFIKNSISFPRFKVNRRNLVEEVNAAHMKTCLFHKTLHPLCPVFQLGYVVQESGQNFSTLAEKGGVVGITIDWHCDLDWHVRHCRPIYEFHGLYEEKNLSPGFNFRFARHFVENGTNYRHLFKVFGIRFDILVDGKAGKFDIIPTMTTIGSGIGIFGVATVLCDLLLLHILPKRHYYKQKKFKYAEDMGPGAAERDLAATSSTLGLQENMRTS

[13] = molecular target: T1, P2X purinoceptor 7 (Homo sapiens); experiment: Antagonist activity at P2X7R in human THP1 cells assessed as inhibition of LPS and BzATP-induced IL-1beta expression by measuring increase in proIL-1beta expression in cell supernatant extract at 10^-6 mol/L pretreated with compound followed by LPS/BzATP addition and measured after 6 hrs by Western blot analysis; type: cell-based; settings: THP-1
[14] = molecular target: T1, P2X purinoceptor 7 (Homo sapiens); experiment: Antagonist activity at P2X7R in human THP1 cells assessed as inhibition of LPS and BzATP-induced cell death at 10^-6 mol/L pretreated with compound followed by LPS/BzATP addition and measured after 6 hrs by sytox green dye based flow cytometry; settings: THP-1

Q: Which inhibition [1] does the source give for `COc1ccc(CNC(=O)[C@@H]2CCC(=O)N2Cc2ccc(Cl)cc2Cl)c(OC)c1` here?
A: 0%

Q: With `O=C(NCc1ccc(Cl)cc1Cl)[C@@H]1CCC(=O)N1c1ccccc1` as the compound, how does the inhibition [1] read?
A: 50%

Q: And the Stability [2]?
A: Unstable

Q: Which inhibition [1] does the source give for `O=C(NCc1ccccc1Cl)[C@@H]1CCC(=O)N1Cc1ccccc1Cl` here?
A: 0%

Q: For `CN1C(=O)CC[C@H]1C(=O)NCc1cccc(C(F)(F)F)c1Cl` [GSK1482160], which inhibition [3] is on record?
A: Tde

Q: What about the IC50 [4] of the same compound?
A: 0.332 µM

Q: What about the Ki [4] of the same compound?
A: 0.068 µM

Q: What about the half-life [5] of the same compound?
A: 800 min

Q: And the metabolised at 40 min [6]?
A: 4.4%

Q: And the microsomal CLint [7]?
A: 2.8 µL/min/mg

Q: And the inhibition [8]?
A: Active

Q: And the inhibition [9]?
A: Active

Q: What about the solubility [10] of the same compound?
A: Insoluble

Q: What about the inhibition [1] of the same compound?
A: 98%

Q: And the Stability [2]?
A: Stable

Q: For `C[n+]1ccccc1C(=O)NCc1ccc(Cl)cc1Cl.[I-]`, which inhibition [1] is on record?
A: 0%

Q: For `COc1cc(CNC(=O)[C@@H]2CCC(=O)N2)cc(OC)c1OC`, which inhibition [1] is on record?
A: inactive

Q: For `O=C(NCC1CCCCC1)[C@@H]1CCC(=O)N1c1ccccc1`, which inhibition [1] is on record?
A: 0%

Q: Which inhibition [1] does the source give for `O=C1N[C@H](C(=O)NCc2ccc(Cl)cc2Cl)C/C1=C\N1CCOCC1` here?
A: 56%

Q: Which inhibition [1] does the source give for `O=C(NCc1ccc(Cl)cc1Cl)[C@@H]1CCC(=O)N1Cc1ccccc1` here?
A: 100%

Q: What does the source list for `O=C(NCc1ccc(Cl)cc1Cl)[C@@H]1CCC(=O)N1c1cscn1`?
A: inhibition [3]: Tde; IC50 [4]: 0.384 µM; Ki [4]: 0.078 µM; half-life [5]: 4.8 min; metabolised at 40 min [6]: 98%; microsomal CLint [7]: 379 µL/min/mg; inhibition [8]: Active; inhibition [9]: Active; solubility [10]: Insoluble; Activity [11]: Non-Toxic; inhibition [1]: 98%; Stability [2]: Unstable; Activity [12]: inactive

Q: With `COc1ccc(CN2C(=O)CC[C@H]2C(=O)NCCc2ccccc2)cc1` as the compound, how does the inhibition [1] read?
A: 0%

Q: For `O=C(NCc1ccc(Cl)cc1Cl)[C@@H]1CCC(=O)N1C(c1ccccc1)c1ccccc1`, which inhibition [1] is on record?
A: 0%

Q: For `CCCCCCN1C(=O)[C@@H]2C/C(=C\N(C)C)C(=O)N2C1N(C)C` (stereo not given in full), which inhibition [1] is on record?
A: 0%

Q: Which inhibition [1] does the source give for `CN1CCN(/C=C2\C[C@@H](C(=O)NCc3ccc(Cl)cc3Cl)N(c3cccs3)C2=O)CC1` here?
A: 49%

Q: With `COc1ccc(NC(=O)[C@@H]2C/C(=C\N(C)C)C(=O)N2)cc1` as the compound, how does the inhibition [1] read?
A: 0%

Q: With `O=C(NCc1ccc(Cl)cc1Cl)[C@@H]1CCC(=O)N1c1ccc(Cl)cc1Cl` as the compound, how does the inhibition [1] read?
A: 0%

Q: Which inhibition [1] does the source give for `CN(C)C(=O)[C@@H]1CCC(=O)N1` here?
A: inactive

Q: With `N#Cc1ccc(N2C(=O)CC[C@H]2C(=O)NCc2ccc(Cl)cc2Cl)cc1` as the compound, how does the inhibition [1] read?
A: 0%

Q: With `CCCCCCN1C(=O)[C@@H]2CCC(=O)N2C1N(C)C` (stereo not given in full) as the compound, how does the inhibition [1] read?
A: 0%

Q: Which inhibition [1] does the source give for `O=C1N[C@H](C(=O)NCc2ccc(Cl)cc2Cl)C/C1=C/NCc1ccc(Cl)cc1Cl` here?
A: 0%

Q: Which inhibition [1] does the source give for `CN(C)/C=C1\C[C@H]2C(=O)N(/C(=C/N(C)C)c3ccncc3)C(N(C)C)N2C1=O` (stereo not given in full) here?
A: 0%

Q: Which inhibition [1] does the source give for `O=C(NCCc1ccc(Cl)cc1Cl)[C@@H]1CCC(=O)N1c1ccccc1` here?
A: 0%

Q: Which results are given for `O=C(NCc1ccc(Cl)cc1Cl)[C@@H]1CCC(=O)N1c1cccs1`?
A: inhibition [13]: Active; inhibition [3]: Tde; IC50 [4]: 0.72 µM; Ki [4]: 0.147 µM; half-life [5]: 1.5 min; metabolised at 40 min [6]: 100%; microsomal CLint [7]: 1070 µL/min/mg; inhibition [8]: Active; inhibition [9]: Active; solubility [10]: Insoluble; inhibition [14]: inactive; Activity [11]: Non-Toxic; inhibition [1]: 98%; Stability [2]: Unstable; Activity [12]: inactive
